Data on seven molecules can be found in ChEMBL document CHEMBL2375235, “Synthesis, radioiodination and in vivo screening of novel potent iodinated and fluorinated radiotracers as melanoma imaging and therapeutic probes” (Eur J Med Chem, 2013).

Data set [1] in a line: Drug uptake in tumor of C57BL/6J mouse xenografted with mouse B16F0 cells at 3.7 MBq, iv after 14 days by gamma scintigraphic imaging analysis relative to control. Type of data set: ADME, organism-based, Neoplasm. Conditions: in vivo, 336 h. The essentials:
(§1)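 Male C57BL/6J mice (6-8 weeks) bearing subcutaneous B16F0 tumours (3×10^5 cells in PBS, right flank, isoflurane anaesthesia); on day 14 after implant, [125I]-labelled tracer given i.v. via tail vein, 3.7 MBq/mouse, in physiological serum (some tracers in 5% ethanol/physiological serum); 3-8 animals per compound. Under i.p. ketamine (100 mg/kg)–xylazine (10 mg/kg), 10 min planar scintigrams acquired in prone position, 15% window on 35 keV peak.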

A short description of data set [2]: Drug uptake in tumor of C57BL/6J mouse xenografted with mouse B16F0 cells at 3.7 MBq, iv after 10 days by gamma scintigraphic imaging analysis relative to control. The data set is classed as ADME, organism-based, Neoplasm. Conditions: in vivo, 240 h. The essentials:
as §1

The nature of data set [3]: Drug uptake in tumor of C57BL/6J mouse xenografted with mouse B16F0 cells at 3.7 MBq, iv after 7 days by gamma scintigraphic imaging analysis relative to control. The data set is classed as ADME, organism-based, Neoplasm. To be noted: in vivo, 168 h. The method, boiled down:
as §1

Data set [4] in a line: Drug uptake in tumor of C57BL/6J mouse xenografted with mouse B16F0 cells at 3.7 MBq, iv after 5 days by gamma scintigraphic imaging analysis relative to control. The data set is classed as ADME, organism-based, Neoplasm. Conditions: in vivo, 120 h. The method, boiled down: as §1
A short description of data set [5]: Drug uptake in tumor of C57BL/6J mouse xenografted with mouse B16F0 cells at 3.7 MBq, iv after 72 hrs by gamma scintigraphic imaging analysis relative to control. Type of data set: ADME, organism-based, Neoplasm. Conditions: in vivo. The method, boiled down:
as §1

A short description of data set [6]: Drug uptake in tumor of C57BL/6J mouse xenografted with mouse B16F0 cells at 3.7 MBq, iv after 24 hrs by gamma scintigraphic imaging analysis relative to control. To be noted: in vivo. Type of data set: ADME, organism-based, Neoplasm. The essentials:
as §1

Data set [7] can be described thus: Drug uptake in tumor of C57BL/6J mouse xenografted with mouse B16F0 cells at 3.7 MBq, iv after 6 hrs by gamma scintigraphic imaging analysis relative to control. To be noted: in vivo. Type of data set: ADME, organism-based, Neoplasm. The essentials:
as §1

Data set [8] is described as follows: Drug uptake in tumor of C57BL/6J mouse xenografted with mouse B16F0 cells at 3.7 MBq, iv after 3 hrs by gamma scintigraphic imaging analysis relative to control. Type of data set: ADME, organism-based, Neoplasm. Conditions: in vivo. The essentials: as §1
A short description of data set [9]: Drug uptake in tumor of C57BL/6J mouse xenografted with mouse B16F0 cells at 3.7 MBq, iv after 1 hr by gamma scintigraphic imaging analysis relative to control. To be noted: in vivo. Type of data set: ADME, organism-based, Neoplasm. The method, boiled down:
as §1

A short description of data set [10]: Ratio of drug uptake in tumor to muscle in C57BL/6J mouse xenografted with mouse B16F0 cells at 3.7 MBq, iv after 1 hr. To be noted: in vivo.
Data set [11] deals with Mus musculus. In words: Toxicity against C57BL/6J mouse xenografted with mouse B16F0 cells assessed as mortality at 3.7 MBq, iv after 2 days. Type of data set: organism-based. Conditions: in vivo, 48 h. The essentials:
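Male C57BL/6J mice (6-8 weeks) were inoculated s.c. on the right flank with 3×10^5 B16F0 cells in 0.1 mL PBS under 2% isoflurane. On day 14 after implant they received the [125I]-labelled tracer i.v. via the tail vein at 3.7 MBq/mouse, in physiological serum (5% ethanol in physiological serum for non-salt forms), with 3–8 animals per compound. Survival was recorded 2 days post-injection.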

For the molecule `CCN(CCNC(=O)c1cnc2cc([125I])ccc2n1)CCOCCOCCOCCF.Cl`, the Drug uptake in [1] came out at 0.6 % ID/g; in data set [2], 1.3 % ID/g; in data set [3] it was 2.7 % ID/g; in [4] it was 5.8 % ID/g; in data set [5], 8.6 % ID/g; in [6], 12.4 % ID/g. Also, the figures for the Drug uptake in data set [7], in data set [8] and in data set [9] were 12.1 % ID/g, 12.1 % ID/g and 11.7 % ID/g, respectively. For the same molecule, in data set [10], the Ratio was determined as 5.76.
On to `CCN(CCNC(=O)c1cnc2cc([125I])ccc2n1)Cc1cn(CCF)nn1.Cl`, for which the Drug uptake in data set [1] stood at 1.8 % ID/g; in data set [2], 3.7 % ID/g; in data set [3], 5.3 % ID/g; in data set [4], 8.6 % ID/g; in data set [5], 11 % ID/g; in [6] it was 15.6 % ID/g. Besides, the results for the Drug uptake in data set [7], in data set [8] and in data set [9] were 15.9 % ID/g, 14.5 % ID/g and 13 % ID/g, respectively. The Ratio in data set [10] is recorded as 5.76.
`CCN(CC#CCF)CCNC(=O)c1cnc2cc([125I])ccc2n1.Cl`: the Drug uptake in data set [1] is listed as 2.2 % ID/g; in data set [2], 4.2 % ID/g; in [3], 8 % ID/g; in [4], 11.6 % ID/g; in [5], 14.9 % ID/g; in data set [6], 23.5 % ID/g. Further, the Drug uptake in [7] came out at 23.3 % ID/g; in [8] it was 18.3 % ID/g; in [9] it was 12.3 % ID/g. Besides, the Ratio in data set [10] came to 5.76.
For the molecule `CCN(CCF)CCNC(=O)c1cnc2cc([125I])ccc2n1.Cl`, in data set [11], the Activity result is given as “Toxic”. Moreover, the Drug uptake in data set [1] is reported as 0.6 % ID/g; in data set [2], 1.6 % ID/g; in data set [4], 8.4 % ID/g; in data set [5] it was 20 % ID/g; in data set [6], 24.8 % ID/g; in data set [7], 25 % ID/g. Further, the figures for the Drug uptake in data set [8] and in [9] were 22.5 % ID/g and 21.4 % ID/g, respectively.
On to `CCN(C/C=C/CF)CCNC(=O)c1cnc2cc([125I])ccc2n1.Cl`, for which the Drug uptake in [1] stood at 1.3 % ID/g; in [2], 1.9 % ID/g; in data set [3], 3.3 % ID/g; in data set [4], 5.6 % ID/g; in [5], 10 % ID/g; in [6], 15 % ID/g. Also, the Drug uptake in data set [7] worked out at 13.9 % ID/g; in data set [8], 12.3 % ID/g; in [9], 10.8 % ID/g. Further, the Ratio in data set [10] was found to be 5.76.
Regarding `CCN(CCCF)CCNC(=O)c1cnc2cc([125I])ccc2n1`, the Drug uptake is listed as 0.8 % ID/g in data set [1]; 1.4 % ID/g in data set [2]; 3 % ID/g in [3]; 5.4 % ID/g in data set [4]; 8.5 % ID/g in data set [5]; 11.4 % ID/g in data set [6]. The Drug uptake is 15.3 % ID/g in data set [7], 13.5 % ID/g in data set [8] and 10 % ID/g in [9].
On to `CCN(CCNC(=O)c1cnc2cc([125I])ccc2n1)CCOCCOCCOCCOCCOCCOCCOCCF`, for which the Drug uptake in data set [1] amounted to 0.3 % ID/g; in data set [2], 0.8 % ID/g; in data set [3], 1.5 % ID/g; in data set [4], 2.7 % ID/g; in [5], 3.8 % ID/g; in [6], 6.8 % ID/g. In addition, the Drug uptake is given as 7.2 % ID/g in [7], 7.8 % ID/g in [8] and 6.8 % ID/g in data set [9].
